Assay results collected from several papers.
Target: Phosphatidylinositol 4-phosphate 3-kinase C2 domain-containing subunit beta (PIK3C2B, Homo sapiens, UniProt O00750)

| Compound | effect on | action | technique | tested at | measurement | result |
| --- | --- | --- | --- | --- | --- | --- |
| CCCCC(=O)Nc1ccc(-c2ccc3ncn(CCC)c(=O)c3c2)cn1 | binding |  | competition with immobilised ligand | 0.5 µM | remaining binding | 100% |
| C1=C/COCc2cc(ccc2OCCN2CCCC2)Nc2nccc(n2)-c2cccc(c2)COC/1 | binding |  |  | 0.1 µM | remaining binding | 87% |
| C=CC(=O)N1CCC([C@@H]2CCNc3c(C(N)=O)c(-c4ccc(Oc5ccccc5)cc4)nn32)CC1 | enzyme activity | inhibitor |  | 1 µM | inhibition | 0% |
| C[C@H]1CC[C@H](n2c3cnccc3c3cnc(Nc4ccc5c(n4)CCN(C(=O)CO)C5)nc32)CC1 | cell-free assay |  |  | 1 µM | remaining signal | 100% |
| C#Cc1cnc(Nc2ccnc(CO)c2)nc1Nc1ccccc1S(C)(=O)=NC#N (centres unmarked) | cell-free assay |  |  | 1 µM | remaining signal | 100% |
| CN1CCN(C(=O)c2ccc(NC(=O)Nc3ccc(N(C)c4ccnc(Nc5ccc(CS(C)(=O)=O)cc5)n4)cc3)cc2)CC1 | binding |  |  | 1 µM | remaining binding | 100% |
| CC#CC(=O)N1CCC[C@H]1c1nc(-c2ccc(C(=O)Nc3ccccn3)cc2)c2c(N)nccn12 | enzyme activity | inhibitor |  | 1 µM | inhibition | 0% |
| N#Cc1ccc(NC(=O)Nc2ccccc2)cc1 | cell-free assay |  | competition with immobilised ligand | 25 µM | remaining binding | 79% |
